Reference: ChEMBL document CHEMBL1148723, “Structure-based rational design of beta-hairpin peptides from discontinuous epitopes of cluster of differentiation 2 (CD2) protein to modulate cell adhesion interaction” (J Med Chem, 2007)
Calls of active or inactive are those of the source. The rule behind the calls is not given here. Peptide text beside a SMILES is read from it.

Key:
Jurkat (Homo sapiens) = assay: Inhibition of ICAM1-LFA1 mediated adhesion in Jurkat cells
Jurkat [1] = assay: Inhibition of CD2-CD58 interaction assessed as inhibition of adhesion between Jurkat cells and Caco-2 cells at 90 uM; type: cell-based; details: Homo sapiens
Outline: (§1)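 Lymphocyte–epithelial adhesion: peptide added to confluent Caco-2 monolayer (hCD58), then BCECF-labelled Jurkat cells (hCD2). 45 min at 37 °C, nonadherent cells washed off with PBS, bound Jurkat cells lysed with Triton X-100, lysate fluorescence read. Result expressed as % inhibition versus untreated, mean of three independent experiments.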

Erythrocyte = assay: Inhibition of CD2-CD58 interaction assessed as inhibition of E-rosette formation between Jurkat cells and sheep RBCs at 200 uM; type: cell-based; design: Activity: scale not given: the % may be the effect or the level left
Outline: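 E-rosetting: test peptide added first to AET-treated sheep red blood cells (CD58-expressing), then an equal amount of Jurkat T cells (CD2-expressing). Cells with five or more bound SRBCs scored as rosettes. Read-out is % inhibition of rosette formation versus untreated cells, mean of three independent experiments; anti-CD58 antibody as positive control.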

Jurkat [2] = assay: Inhibition of CD2-CD58 interaction assessed as inhibition of adhesion between Jurkat cells and Caco-2 cells; type: cell-based; details: Homo sapiens, dose or concentration not given here
Outline: as §1

In the case of `CC[C@H](C)[C@@H]1NC(=O)[C@H](CC(=O)O)NC(=O)[C@H](CC(=O)O)NC(=O)[C@H](N)C(C)(C)SSC[C@H](C(=O)O)NC(=O)[C@H](CC(=O)O)NC(=O)[C@H](Cc2ccc(O)cc2)NC(=O)[C@H]([C@@H](C)CC)NC(=O)[C@H](CO)NC(=O)[C@H](C(C)C)NC(=O)[C@H](CCCCN)NC(=O)[C@H](CCC(=O)O)NC(=O)[C@H](Cc2c[nH]c3ccccc23)NC(=O)[C@H](CCCCN)NC1=O`, the Activity (Jurkat (Homo sapiens)) is reported as “inactive”, the inhibition (Jurkat [1]) is reported as 50% and the inhibition (Erythrocyte) is reported as 40%.
For `CC[C@H](C)[C@@H]1NC(=O)[C@H](CC(=O)O)NC(=O)[C@H](CC(=O)O)NC(=O)[C@H]([C@@H](C)CC)NC(=O)[C@H](CCCCN)NC(=O)[C@H](N)C(C)(C)SSC[C@H](C(=O)O)NC(=O)[C@H](CO)NC(=O)[C@H]([C@@H](C)CC)NC(=O)[C@H](Cc2ccc(O)cc2)NC(=O)[C@H](CC(=O)O)NC(=O)[C@H]([C@@H](C)O)NC(=O)[C@H](CCCCN)NC(=O)[C@H](CC(=O)O)NC1=O`, the inhibition (Erythrocyte) was 25%.
`CC[C@H](C)[C@H](N)C(=O)N[C@@H](CC(=O)O)C(=O)N[C@@H](CC(=O)O)C(=O)N[C@H](C(=O)N[C@@H](CCCCN)C(=O)N[C@@H](Cc1c[nH]c2ccccc12)C(=O)N[C@@H](CCC(=O)O)C(=O)N[C@@H](CCCCN)C(=O)N[C@H](C(=O)N[C@@H](CO)C(=O)N[C@H](C(=O)N[C@@H](Cc1ccc(O)cc1)C(=O)N[C@@H](CC(=O)O)C(=O)N[C@H](C(=O)O)[C@@H](C)O)[C@@H](C)CC)C(C)C)[C@@H](C)CC` (H-IDDIKWEKVSIYDT-OH) gave an inhibition (Jurkat [2]) of 30%.
With `CC[C@H](C)[C@@H]1NC(=O)[C@H](CCCCN)NC(=O)[C@H](N)C(C)(C)SSC[C@H](C(=O)O)NC(=O)[C@H](CO)NC(=O)[C@H]([C@@H](C)CC)NC(=O)[C@H](Cc2ccc(O)cc2)NC(=O)[C@H](CC(=O)O)NC(=O)[C@H]([C@@H](C)O)NC(=O)[C@H]([C@@H](C)CC)NC(=O)[C@H](CC(=O)O)NC(=O)[C@H](CC(=O)O)NC1=O` the Activity (Jurkat (Homo sapiens)) was “inactive”, the inhibition (Jurkat [1]) was 60% and the Activity (Erythrocyte) was 45%.
With `CC[C@H](C)[C@H](NC(=O)[C@H](CC(=O)O)NC(=O)[C@H](CC(=O)O)NC(=O)[C@@H](NC(=O)[C@H](CCCCN)NC(=O)[C@@H](N)Cc1c[nH]c2ccccc12)[C@@H](C)CC)C(=O)N[C@@H](CC(=O)O)C(=O)N[C@@H](CCCCN)C(=O)N[C@H](C(=O)N[C@@H](CC(=O)O)C(=O)N[C@@H](Cc1ccc(O)cc1)C(=O)N[C@H](C(=O)N[C@@H](CO)C(=O)N[C@H](C(=O)O)C(C)C)[C@@H](C)CC)[C@@H](C)O` (H-WKIDDIDKTDYISV-OH) the inhibition (Erythrocyte) was 15%.
With `CC[C@H](C)[C@H](NC(=O)[C@H](CCCCN)NC(=O)[C@@H](N)Cc1c[nH]c2ccccc12)C(=O)N[C@@H](CC(=O)O)C(=O)N[C@@H](CC(=O)O)C(=O)N[C@H](C(=O)N[C@H](C(=O)N[C@@H](CC(=O)O)C(=O)N[C@@H](Cc1ccc(O)cc1)C(=O)N[C@H](C(=O)N[C@@H](CO)C(=O)N[C@H](C(=O)O)C(C)C)[C@@H](C)CC)[C@@H](C)O)[C@@H](C)CC` (H-WKIDDITDYISV-OH) the inhibition (Erythrocyte) was 35%.
For `CC[C@H](C)[C@@H]1NC(=O)[C@H](CC(=O)O)NC(=O)[C@H](CC(=O)O)NC(=O)[C@H](N)C(C)(C)SSC[C@@H](C(=O)O)NC(=O)[C@H](CC(=O)O)NC(=O)[C@H](Cc2ccc(O)cc2)NC(=O)[C@H]([C@@H](C)CC)NC(=O)[C@H](CO)NC(=O)[C@H](C(C)C)NC(=O)[C@H](Cc2c[nH]c3ccccc23)NC(=O)[C@H](CCCCN)NC1=O`, the inhibition (Erythrocyte) was 30%.
